{"source": "ChEMBL document CHEMBL4689842", "about": "“EUbOPEN Chemogenomics Library wave 1” (2021)", "test_system": "HEK-293T", "experiment": "Multiplex assay against HEK293T;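 for Population Tubulin-Different-Phenotype (%): share of the cells with healthy nuclei that show this phenotype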", "type": "toxicity, cell-based", "conditions": "human", "outline": "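Live cells were stained at seeding with Hoechst33342, BioTracker Green Microtubule Cytoskeleton Dye, MitoTracker Red and Annexin V Alexa Fluor 680, then imaged on a CQ1 microscope at 37°C and 5% CO2 after compound addition. CellPathfinder machine-learning gating split cells into Hoechst high-intensity objects or normal cells. Normal cells were split into healthy, pyknosed or fragmented nuclei, and pyknosed cells into mitotic or apoptotic. Tubulin, mitochondrial-mass and membrane-permeability phenotypes are per cents of healthy-nucleus cells.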", "key": {"[1]": {"conditions": "12 h, 1 µM, compound concentration 1 uM, replicate 1"}, "[2]": {"conditions": "12 h, 1 µM, compound concentration 1 uM, replicate 2"}, "[3]": {"conditions": "12 h, 10 µM, compound concentration 10 uM, replicate 1"}, "[4]": {"conditions": "12 h, 10 µM, compound concentration 10 uM, replicate 2"}, "[5]": {"conditions": "24 h, 1 µM, compound concentration 1 uM, replicate 1"}, "[6]": {"conditions": "24 h, 1 µM, compound concentration 1 uM, replicate 2"}, "[7]": {"conditions": "24 h, 10 µM, compound concentration 10 uM, replicate 1"}, "[8]": {"conditions": "24 h, 10 µM, compound concentration 10 uM, replicate 2"}}, "note": "Where “and” joins values, the source holds several entries; their conditions need not be identical. Equal entries are not always repeated."}
{"smiles": "CC(=O)O[C@H]1C(=O)[C@@]2(C)[C@H]([C@H](OC(=O)c3ccccc3)[C@]3(O)C[C@H](OC(=O)[C@H](O)[C@@H](NC(=O)c4ccccc4)c4ccccc4)C(C)=C1C3(C)C)[C@]1(OC(C)=O)CO[C@@H]1C[C@@H]2O", "note": "[PACLITAXEL]", "values": [{"measurement": "Population Apoptotic (%)", "setting": "[1]", "result": "21% and 24%"}, {"measurement": "Population Fragmented Nuclei (%)", "setting": "[1]", "result": "12% and 13%"}, {"measurement": "Population Healthy Nuclei (%)", "setting": "[1]", "result": "71% and 68%"}, {"measurement": "Population Hoechst High Intensity Objects (%)", "setting": "[1]", "result": "10% and 14%"}, {"measurement": "Population Membrane Permeable-Phenotype (%)", "setting": "[1]", "result": 4, "unit": "%"}, {"measurement": "Population Mitochondria Different-Phenotype (%)", "setting": "[1]", "result": "3% and 4%"}, {"measurement": "Population Mitotic Cells (%)", "setting": "[1]", "result": "78% and 75%"}, {"measurement": "Population Normal (%)", "setting": "[1]", "result": "89% and 85%"}, {"measurement": "Population Pyknosed Nuclei (%)", "setting": "[1]", "result": "15% and 18%"}, {"measurement": "Population Tubulin-Different-Phenotype (%)", "setting": "[1]", "result": 2, "unit": "%"}, {"measurement": "Population Apoptotic (%)", "setting": "[2]", "result": "7% and 10%"}, {"measurement": "Population Fragmented Nuclei (%)", "setting": "[2]", "result": "10% and 8%"}, {"measurement": "Population Healthy Nuclei (%)", "setting": "[2]", "result": "85% and 87%"}, {"measurement": "Population Hoechst High Intensity Objects (%)", "setting": "[2]", "result": 1, "unit": "%"}, {"measurement": "Population Membrane Permeable-Phenotype (%)", "setting": "[2]", "result": "1% and 0%"}, {"measurement": "Population Mitochondria Different-Phenotype (%)", "setting": "[2]", "result": 5, "unit": "%"}, {"measurement": "Population Mitotic Cells (%)", "setting": "[2]", "result": "92% and 89%"}, {"measurement": "Population Normal (%)", "setting": "[2]", "result": 98, "unit": "%"}, {"measurement": "Population Pyknosed Nuclei (%)", "setting": "[2]", "result": "3% and 4%"}, {"measurement": "Population Apoptotic (%)", "setting": "[3]", "result": "23% [middle of 4 runs]"}, {"measurement": "Population Fragmented Nuclei (%)", "setting": "[3]", "result": "15% and 13% and 11% and 10%"}, {"measurement": "Population Healthy Nuclei (%)", "setting": "[3]", "result": "69% and 72% and 76% and 75%"}, {"measurement": "Population Hoechst High Intensity Objects (%)", "setting": "[3]", "result": "11% and 7% and 8%"}, {"measurement": "Population Membrane Permeable-Phenotype (%)", "setting": "[3]", "result": "8% and 5% and 4%"}, {"measurement": "Population Mitochondria Different-Phenotype (%)", "setting": "[3]", "result": "5% and 4% and 3%"}, {"measurement": "Population Mitotic Cells (%)", "setting": "[3]", "result": "80% and 77% and 72% and 76%"}, {"measurement": "Population Normal (%)", "setting": "[3]", "result": "88% and 92% and 91%"}, {"measurement": "Population Pyknosed Nuclei (%)", "setting": "[3]", "result": "14% [middle of 4 runs]"}, {"measurement": "Population Tubulin-Different-Phenotype (%)", "setting": "[3]", "result": "2% and 3%"}, {"measurement": "Population Apoptotic (%)", "setting": "[4]", "result": "12% and 6% and 9%"}, {"measurement": "Population Fragmented Nuclei (%)", "setting": "[4]", "result": "8% and 14%"}, {"measurement": "Population Healthy Nuclei (%)", "setting": "[4]", "result": "86% and 81% and 85%"}, {"measurement": "Population Hoechst High Intensity Objects (%)", "setting": "[4]", "result": "1% and 3% and 2%"}, {"measurement": "Population Membrane Permeable-Phenotype (%)", "setting": "[4]", "result": "1% and 0%"}, {"measurement": "Population Mitochondria Different-Phenotype (%)", "setting": "[4]", "result": 7, "unit": "%"}, {"measurement": "Population Mitotic Cells (%)", "setting": "[4]", "result": "87% and 93% and 90%"}, {"measurement": "Population Normal (%)", "setting": "[4]", "result": "98% and 96% and 97%"}, {"measurement": "Population Pyknosed Nuclei (%)", "setting": "[4]", "result": "4% and 3%"}, {"measurement": "Population Tubulin-Different-Phenotype (%)", "setting": "[4]", "result": "4% and 1%"}, {"measurement": "Population Apoptotic (%)", "setting": "[5]", "result": "10% and 29%"}, {"measurement": "Population Fragmented Nuclei (%)", "setting": "[5]", "result": "12% and 13%"}, {"measurement": "Population Healthy Nuclei (%)", "setting": "[5]", "result": 79, "unit": "%"}, {"measurement": "Population Hoechst High Intensity Objects (%)", "setting": "[5]", "result": "7% and 8%"}, {"measurement": "Population Membrane Permeable-Phenotype (%)", "setting": "[5]", "result": "8% and 7%"}, {"measurement": "Population Mitochondria Different-Phenotype (%)", "setting": "[5]", "result": "2% and 4%"}, {"measurement": "Population Mitotic Cells (%)", "setting": "[5]", "result": "89% and 70%"}, {"measurement": "Population Normal (%)", "setting": "[5]", "result": "92% and 91%"}, {"measurement": "Population Pyknosed Nuclei (%)", "setting": "[5]", "result": "8% and 7%"}, {"measurement": "Population Tubulin-Different-Phenotype (%)", "setting": "[5]", "result": "2% and 4%"}, {"measurement": "Population Apoptotic (%)", "setting": "[6]", "result": 7, "unit": "%"}, {"measurement": "Population Fragmented Nuclei (%)", "setting": "[6]", "result": "24% and 32%"}, {"measurement": "Population Healthy Nuclei (%)", "setting": "[6]", "result": "73% and 65%"}, {"measurement": "Population Hoechst High Intensity Objects (%)", "setting": "[6]", "result": "3% and 4%"}, {"measurement": "Population Membrane Permeable-Phenotype (%)", "setting": "[6]", "result": "5% and 3%"}, {"measurement": "Population Mitochondria Different-Phenotype (%)", "setting": "[6]", "result": "1% and 0%"}, {"measurement": "Population Mitotic Cells (%)", "setting": "[6]", "result": 92, "unit": "%"}, {"measurement": "Population Normal (%)", "setting": "[6]", "result": "96% and 95%"}, {"measurement": "Population Pyknosed Nuclei (%)", "setting": "[6]", "result": 1, "unit": "%"}, {"measurement": "Population Apoptotic (%)", "setting": "[7]", "result": "22% [middle of 4 runs]"}, {"measurement": "Population Fragmented Nuclei (%)", "setting": "[7]", "result": "15% [middle of 4 runs]"}, {"measurement": "Population Healthy Nuclei (%)", "setting": "[7]", "result": "80% and 78% and 81% and 79%"}, {"measurement": "Population Hoechst High Intensity Objects (%)", "setting": "[7]", "result": "5% and 3% and 6%"}, {"measurement": "Population Membrane Permeable-Phenotype (%)", "setting": "[7]", "result": "10% and 7%"}, {"measurement": "Population Mitochondria Different-Phenotype (%)", "setting": "[7]", "result": "2% and 3%"}, {"measurement": "Population Mitotic Cells (%)", "setting": "[7]", "result": "77% and 76% and 82% and 79%"}, {"measurement": "Population Normal (%)", "setting": "[7]", "result": "94% and 96% and 93%"}, {"measurement": "Population Pyknosed Nuclei (%)", "setting": "[7]", "result": "4% and 5% and 6% and 7%"}, {"measurement": "Population Tubulin-Different-Phenotype (%)", "setting": "[7]", "result": "4% and 5%"}, {"measurement": "Population Fragmented Nuclei (%)", "setting": "[8]", "result": "30% [middle of 4 runs]"}, {"measurement": "Population Healthy Nuclei (%)", "setting": "[8]", "result": "73% and 69% and 60% and 67%"}, {"measurement": "Population Hoechst High Intensity Objects (%)", "setting": "[8]", "result": 4, "unit": "%"}, {"measurement": "Population Membrane Permeable-Phenotype (%)", "setting": "[8]", "result": "3% and 2%"}, {"measurement": "Population Mitochondria Different-Phenotype (%)", "setting": "[8]", "result": "1% and 0%"}, {"measurement": "Population Mitotic Cells (%)", "setting": "[8]", "result": "87% and 96% and 93% and 98%"}, {"measurement": "Population Normal (%)", "setting": "[8]", "result": 95, "unit": "%"}, {"measurement": "Population Pyknosed Nuclei (%)", "setting": "[8]", "result": "1% and 2%"}, {"measurement": "Population Tubulin-Different-Phenotype (%)", "setting": "[8]", "result": 2, "unit": "%"}]}
